In ChEMBL document CHEMBL1135670, “Discovery of 8-hydroxyadenines as a novel type of interferon inducer” (2002) one finds minimal effective concentration and minimal effective dose data, which are given here for 48 molecules.

The structures appear in SMILES notation.

For assay [1], the species on record is Mus musculus. Briefly: Minimum effective concentration required for more than 1 IU/mL induction of IFN using mice spleen cells. In kind it is functional. As to conditions: read-out: MEC. The procedure, abridged: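 Mouse spleen cells incubated with compound; IFN released into medium measured in IU/mL. Value is the minimum effective concentration, the lowest concentration giving more than 1 IU/mL IFN.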

In assay [2] the test system is Mus musculus. Put plainly: Minimum effective dose required for more than 100 IU/mL induction of IFN using mice after peroral administration. In kind it is functional. The note with it: po, read-out: MED. The procedure, abridged: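 Compound dosed orally to mice; IFN measured in plasma in IU/mL. Value is the minimum effective dose in mg/kg, the lowest dose giving more than 100 IU/mL IFN.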

Regarding `Nc1ncnc2c1nc(O)n2Cc1ccc(Cl)cc1`, the minimal effective concentration in the assay filed under Mus musculus [1] amounted to 10 µM. The minimal effective dose in the assay with Mus musculus [2] was determined as 30 mg/kg.
As to `COc1cccc(Cn2c(O)nc3c(N)ncnc32)c1`, in the assay listed under Mus musculus [1], the minimal effective concentration was 10 µM.
Same read-out and setting: in the case of `Nc1ncnc2c1nc(Br)n2Cc1ccccc1` it was over 10 µM.
Consider `CCCCCOc1nc(N)c2nc(O)n(Cc3ccccc3)c2n1`, for which the minimal effective concentration in the assay listed under Mus musculus [1] worked out at 0.01 µM. Further, in the assay with Mus musculus [2], the minimal effective dose turned out to be 0.3 mg/kg.
For `Nc1nc(N)c2nc(O)n(Cc3ccccc3)c2n1`, in the assay filed under Mus musculus [1], the minimal effective concentration amounted to 10 µM.
Same read-out and setting: the value for `CSc1nc2c(N)ncnc2n1Cc1ccccc1` was over 10 µM.
As to `CCCC[S+]([O-])c1nc(N)c2nc(O)n(Cc3ccccc3)c2n1` (centres undefined), in the assay listed under Mus musculus [1], the minimal effective concentration is 0.01 µM. For the same molecule, the minimal effective dose in the assay with Mus musculus [2] is 1 mg/kg.
For the molecule `CCCNc1nc(N)c2nc(O)n(Cc3ccccc3)c2n1`, in the assay listed under Mus musculus [1], the minimal effective concentration was determined as 0.1 µM. Moreover, the minimal effective dose in the assay on Mus musculus [2] came out at 1 mg/kg.
Consider `Nc1ncnc2c1nc(I)n2Cc1ccccc1`, for which the minimal effective concentration in the assay listed under Mus musculus [1] was over 10 µM.
As to `Cc1nc2c(N)ncnc2n1Cc1ccccc1`, the minimal effective concentration in the assay filed under Mus musculus [1] is over 10 µM.
Consider `CC(C)Cn1cnc2c(N)nc3ccccc3c21` [IMIQUIMOD], for which the minimal effective concentration in the assay filed under Mus musculus [1] turned out to be 1 µM. In addition, the minimal effective dose in the assay with Mus musculus [2] was 3 mg/kg.
On to `Nc1ncnc2c1ncn2Cc1ccccc1` [9-BENZYL-9H-ADENINE], for which, in the assay listed under Mus musculus [1], the minimal effective concentration is over 10 µM.
In the case of `CCCSc1nc(N)c2nc(O)n(Cc3ccccc3)c2n1`, the minimal effective concentration in the assay listed under Mus musculus [1] was determined as 0.01 µM. Further, in the assay with Mus musculus [2], the minimal effective dose is 0.1 mg/kg.
As to `Cc1nc(N)c2nc(O)n(Cc3ccccc3)c2n1`, the minimal effective concentration in the assay filed under Mus musculus [1] is 1 µM. For the same molecule, in the assay on Mus musculus [2], the minimal effective dose worked out at 3 mg/kg.
Regarding `Nc1nc(S)nc2c1nc(O)n2Cc1ccccc1`, the minimal effective concentration in the assay listed under Mus musculus [1] turned out to be 10 µM.
On to `Nc1nc(SCc2ccccc2)nc2c1nc(O)n2Cc1ccccc1`, for which, in the assay filed under Mus musculus [1], the minimal effective concentration amounted to 0.1 µM. Further, in the assay with Mus musculus [2], the minimal effective dose is over 1 mg/kg.
As for `Cc1ccc(Cn2c(O)nc3c(N)ncnc32)cc1`, in the assay filed under Mus musculus [1], the minimal effective concentration stood at 10 µM.
On to `CCCCOc1nc(N)c2[nH]c(=O)n(Cc3ccccc3)c2n1`, for which the minimal effective concentration in the assay filed under Mus musculus [1] turned out to be 0.001 µM. Moreover, in the assay on Mus musculus [2], the minimal effective dose is 0.1 mg/kg.
Regarding `Nc1ncnc2[nH]c(O)nc12`, in the assay listed under Mus musculus [1], the minimal effective concentration is over 10 µM.
Consider `CCCCNc1nc(N)c2nc(O)n(Cc3ccccc3)c2n1`, for which, in the assay filed under Mus musculus [1], the minimal effective concentration is 0.1 µM. Also, the minimal effective dose with Mus musculus [2] amounted to 0.1 mg/kg.
In the same order, the values of `Nc1ncnc2c1nc(O)n2Cc1ccc(F)cc1` are 10 µM and 30 mg/kg.
In the same order, the values of `CCSc1nc(N)c2nc(O)n(Cc3ccccc3)c2n1` are 0.1 µM and 0.1 mg/kg.
Regarding `CCc1nc(N)c2nc(O)n(Cc3ccccc3)c2n1`, the minimal effective concentration in the assay filed under Mus musculus [1] came to 1 µM. For the same molecule, the minimal effective dose in the assay with Mus musculus [2] is 3 mg/kg.
As for `Nc1ncnc2c1nc(O)n2Cc1ccccc1`, the minimal effective concentration in the assay filed under Mus musculus [1] came to 10 µM. For the same molecule, the minimal effective dose with Mus musculus [2] stood at 30 mg/kg.
`COc1nc(N)c2nc(O)n(Cc3ccccc3)c2n1`: the minimal effective concentration in the assay filed under Mus musculus [1] was determined as 0.1 µM. The minimal effective dose in the assay on Mus musculus [2] was over 1 mg/kg.
As to `Nc1ncnc2c1nc(Cl)n2Cc1ccccc1`, the minimal effective concentration in the assay filed under Mus musculus [1] is over 10 µM.
On the same count and under the same terms, in the case of `CCCCn1c(O)nc2c(N)ncnc21` it was over 10 µM.
Regarding `CCNc1nc(N)c2nc(O)n(Cc3ccccc3)c2n1`, in the assay listed under Mus musculus [1], the minimal effective concentration was 1 µM.
In the case of `CSc1nc(N)c2nc(O)n(Cc3ccccc3)c2n1`, in the assay listed under Mus musculus [1], the minimal effective concentration was 0.1 µM. Moreover, the minimal effective dose in the assay with Mus musculus [2] amounted to 0.1 mg/kg.
As to `Nc1ncnc2c1nc(O)n2CCc1ccccc1`, the minimal effective concentration in the assay filed under Mus musculus [1] was over 10 µM.
For `CCCOc1nc(N)c2nc(O)n(Cc3ccccc3)c2n1`, the minimal effective concentration in the assay listed under Mus musculus [1] was 0.01 µM. Further, the minimal effective dose in the assay on Mus musculus [2] came to 0.3 mg/kg.
For `COc1ccccc1Cn1c(O)nc2c(N)ncnc21`, in the assay listed under Mus musculus [1], the minimal effective concentration was found to be 10 µM.
As to `CCCc1nc(N)c2nc(O)n(Cc3ccccc3)c2n1`, the minimal effective concentration in the assay filed under Mus musculus [1] was 1 µM. Further, the minimal effective dose with Mus musculus [2] is 3 mg/kg.
`CCOc1nc(N)c2nc(O)n(Cc3ccccc3)c2n1`: the minimal effective concentration in the assay listed under Mus musculus [1] was found to be 0.1 µM. Further, the minimal effective dose in the assay on Mus musculus [2] is 0.3 mg/kg.
On to `Nc1ncnc2c1nc(O)n2Cc1cccc2ccccc12`, for which, in the assay listed under Mus musculus [1], the minimal effective concentration was found to be 10 µM.
Still for that read-out and setting: the value for `COc1ccc(Cn2c(O)nc3c(N)ncnc32)cc1` was 10 µM.
For `Nc1nc(-c2ccccc2)nc2c1nc(O)n2Cc1ccccc1`, the minimal effective concentration in the assay filed under Mus musculus [1] is 10 µM. Further, in the assay with Mus musculus [2], the minimal effective dose is over 30 mg/kg.
In the same order, the values of `CCCCCNc1nc(N)c2nc(O)n(Cc3ccccc3)c2n1` are 0.1 µM and 0.3 mg/kg.
As for `NNc1nc2c(N)ncnc2n1Cc1ccccc1`, the minimal effective concentration in the assay listed under Mus musculus [1] was over 10 µM.
Regarding `COc1nc2c(N)ncnc2n1Cc1ccccc1`, the minimal effective concentration in the assay filed under Mus musculus [1] is over 10 µM.
In the case of `CCCCCSc1nc(N)c2nc(O)n(Cc3ccccc3)c2n1`, the minimal effective concentration in the assay filed under Mus musculus [1] was 10 µM. Besides, in the assay on Mus musculus [2], the minimal effective dose was determined as 1 mg/kg.
In the same order, the values of `CCCCSc1nc(N)c2nc(O)n(Cc3ccccc3)c2n1` are 0.01 µM and 0.3 mg/kg.
For the molecule `CNc1nc(N)c2nc(O)n(Cc3ccccc3)c2n1`, the minimal effective concentration in the assay listed under Mus musculus [1] turned out to be 1 µM.
`Nc1ncnc2c1nc(O)n2C1CCCC1`: the minimal effective concentration in the assay filed under Mus musculus [1] was over 10 µM.
Regarding `Nc1nc(O)nc2c1nc(O)n2Cc1ccccc1`, in the assay listed under Mus musculus [1], the minimal effective concentration worked out at 0.1 µM. Besides, the minimal effective dose with Mus musculus [2] worked out at 1 mg/kg.
As to `Nc1ncnc2c1nc(O)n2-c1ccccc1`, the minimal effective concentration in the assay filed under Mus musculus [1] was over 10 µM.
For the molecule `Nc1ncnc2c1nc(S)n2Cc1ccccc1`, in the assay listed under Mus musculus [1], the minimal effective concentration came to 10 µM. Besides, the minimal effective dose with Mus musculus [2] was over 30 mg/kg.
Turning to `CCCCc1nc(N)c2nc(O)n(Cc3ccccc3)c2n1`, the minimal effective concentration in the assay filed under Mus musculus [1] amounted to 0.03 µM. For the same molecule, the minimal effective dose in the assay on Mus musculus [2] was found to be 0.3 mg/kg.
